Source: ChEMBL document CHEMBL1153346, “Structure-activity study of pentamidine analogues as antiprotozoal agents” (J Med Chem, 2009)
Activity calls are given as the source filed them. No cut-off for these calls is given here.

Legend:
[1] = test system: Trypanosoma brucei rhodesiense; experiment: Antitrypanosomal activity against Trypanosoma brucei rhodesiense STIB900 trypomastigotes infected in NMRI mouse assessed as mouse survival at 20 mg/kg, ip administered from day 3 to day 6 postinfection; type: functional; conditions: route intraperitoneal
In short: (§1)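 STIB900 acute mouse model. Dosing was intraperitoneal, daily for four days, in DMSO diluted with water to 10% final DMSO. An infected untreated control group was kept. Tail blood was checked for parasitemia to day 60, and deaths were recorded to give mean survival days. Mice surviving and aparasitemic at day 60 counted as cured.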

[2] = test system: L6; experiment: Cytotoxicity against rat L6 cells after 70 hrs by alamar blue assay; type: cell-based; conditions: L6, 70 h
In short: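 L6 rat myoblasts, 4000 per well, in RPMI 1640 with 2 mM L-glutamine, HEPES, NaHCO₃ and 10% FBS. Exposed to serial dilutions (DMSO ≤1%) for 70 h at 37 °C in humidified 5% CO₂. Resazurin then added for 2-3 h; fluorescence read at ex 536/em 588 nm. IC50 from sigmoidal curves; two independent runs in duplicate.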

[3] = test system: Trypanosoma brucei rhodesiense; experiment: Antiprotozoal activity against Trypanosoma brucei rhodesiense STIB900 trypomastigotes after 70 hrs by alamar blue assay; type: functional, organism-based
In short: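 Bloodstream forms, 2000 per well, in MEM with Earle's salts plus 0.2 mM 2-mercaptoethanol, 1 mM pyruvate, 0.5 mM hypoxanthine and 15% heat-inactivated horse serum. Exposed to serial dilutions (DMSO ≤1%) for 70 h at 37 °C in 5% CO₂. Resazurin then added for a further 2-6 h. IC50 from sigmoidal curves; two independent runs in duplicate.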

[4] = Selectivity index, ratio of IC50 for rat L6 cells to IC50 for Trypanosoma brucei rhodesiense STIB900 trypomastigotes; type: toxicity, cell-based; conditions: read-out: Ratio IC50
In short: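 Ratio of L6 IC50 to STIB900 IC50. L6 cells: 4000/well in RPMI 1640 with 10% FBS, 70 h at 37 °C. Bloodstream forms: 2000/well in supplemented MEM with 15% horse serum, 70 h at 37 °C. Both read by Alamar blue fluorescence; IC50s from sigmoidal curves, two independent runs in duplicate.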

[5] = test system: Plasmodium falciparum; experiment: Antiprotozoal activity after 48 hrs against chloroquine-resistant Plasmodium falciparum K1 infected erythrocytes by [3H]hypoxanthine uptake; type: functional, organism-based
In short: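 Erythrocytic stages in infected human red cells (hematocrit 1.25%, parasitemia 0.3%) in supplemented RPMI 1640 with Albumax II. Serial dilutions incubated at 37 °C in 93% N2/4% CO2/3% O2. [3H]-hypoxanthine (0.5 µCi/well) added at 48 h, then 24 h more. Incorporation counted by scintillation. IC50 from sigmoidal curves; two independent runs in duplicate.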

[6] = Selectivity index, ratio of IC50 for rat L6 cells to IC50 for chloroquine-resistant Plasmodium falciparum K1; type: toxicity, cell-based; conditions: read-out: Ratio IC50
In short: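 Ratio of L6 IC50 to K1 IC50. L6 cells: Alamar blue assay after 70 h, 37 °C. K1: [3H]-hypoxanthine incorporation in infected red cells over 48 + 24 h at 37 °C under low O2. IC50s from sigmoidal curves, two independent runs in duplicate.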

[7] = test system: Leishmania donovani; experiment: Antiprotozoal activity against Leishmania donovani MHOM/SD/62/1S-CL2D axenic amastigotes after 72 hrs; type: functional, organism-based
In short: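 L. donovani axenic amastigotes, adapted from promastigotes and grown in amastigote medium at 37 °C. 6 × 10⁴ parasites per well with 2-fold compound dilutions (DMSO ≤1%), incubated 72 h at 37 °C in humidified 5% CO₂. Growth read by tetrazolium (CellTiter) absorbance at 490 nm. IC50 from a four-parameter dose-response fit. Average of duplicate determinations.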

[8] = Selectivity index, ratio of IC50 for rat L6 cells to IC50 for Leishmania donovani MHOM/SD/62/1S-CL2D axenic amastigotes; type: toxicity, cell-based; conditions: read-out: Ratio IC50
In short: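 Amastigotes: 6 × 10⁴ parasites/well with 2-fold dilutions, 72 h at 37 °C in 5% CO2. Growth read by tetrazolium CellTiter absorbance at 490 nm; IC50 from a four-parameter dose-response fit.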

[9] = test system: Trypanosoma brucei rhodesiense; experiment: Antitrypanosomal activity against Trypanosoma brucei rhodesiense STIB900 trypomastigotes infected in NMRI mouse assessed as survival and aparasitemic condition at 20 mg/kg, ip administered from day 3 to day 6 postinfection measured after 60 days postinfection; type: functional, organism-based; design: dose 20 mg/kg
In short: (§2)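 STIB900 acute mouse model with 4 mice per group. Compound in DMSO diluted with water to a final 10% DMSO, given intraperitoneally once daily for four days. An infected, untreated control group was included. Tail blood checked for parasitemia until day 60. Mice alive and aparasitemic at day 60 counted as cured; deaths recorded for mean survival time.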

[10] = test system: Trypanosoma brucei rhodesiense; experiment: Antitrypanosomal activity against Trypanosoma brucei rhodesiense STIB900 trypomastigotes infected in NMRI mouse assessed as mouse survival at 5 mg/kg, ip administered from day 3 to day 6 postinfection; type: functional; conditions: route intraperitoneal; in short: as §1
[11] = test system: Trypanosoma brucei rhodesiense; experiment: Antitrypanosomal activity against Trypanosoma brucei rhodesiense STIB900 trypomastigotes infected in NMRI mouse assessed as survival and aparasitemic condition at 5 mg/kg, ip administered from day 3 to day 6 postinfection measured after 60 days postinfection; type: functional, organism-based; design: dose 5 mg/kg; in short: as §2
[12] = test system: Trypanosoma brucei rhodesiense; experiment: Antitrypanosomal activity against Trypanosoma brucei rhodesiense STIB900 trypomastigotes infected in NMRI mouse assessed as mouse survival at 10 mg/kg, ip administered from day 3 to day 6 postinfection; type: functional; conditions: route intraperitoneal; in short: as §1

| Compound | Survival [1] | IC50 [2] | IC50 [3] | selectivity ratio [4] | IC50 [5] | selectivity ratio [6] | IC50 [7] | selectivity ratio [8] | Activity [9] | Survival [10] | Activity [11] | Survival [12] |
| --- | --- | --- | --- | --- | --- | --- | --- | --- | --- | --- | --- | --- |
| Cl.Cl.N=C(N)c1ccc(OCCCOc2ccc(C(=N)N)cc2)cc1 | 34 days | 8800 nM | 7 nM | 1260 | 6 nM | 1470 | 1500 nM | 6 | inactive |  |  |  |
| Cl.Cl.N=C(N)c1cccc(OCCCCCOc2cccc(C(=N)N)c2)c1 | 18.5 days | 18400 nM | 65 nM | 283 | 19 nM | 968 | 3190 nM | 6 | inactive |  |  |  |
| COc1cc(C(=N)N)ccc1OCCCCCOc1ccc(C(=N)N)cc1OC.Cl.Cl |  | 162000 nM | 10 nM | 16200 | 21 nM | 7710 | 24000 nM | 7 |  | 26 days | inactive |  |
| Cl.Cl.N=C(Nc1ccc(OCCCCCOc2ccc(NC(=N)c3ccccc3)cc2)cc1)c1ccccc1 | 7 days | 3100 nM | 147 nM | 21 | 201 nM | 15 | > 100000 nM | < 1 | inactive |  |  |  |
| Cl.Cl.N=C(N)c1ccc(OCCCCOc2ccc(C(=N)N)cc2)cc1 | 24.8 days | 4700 nM | 10 nM | 470 | 21 nM | 224 |  |  | inactive |  |  |  |
| Cl.N=C(N)c1ccc(OCCCCCOc2ccc(C(=N)N)cc2)cc1 [PENTAMIDINE HYDROCHLORIDE] | >44.3 days |  | 7 nM |  | 14 nM |  |  |  |  |  |  | >43.5 days |
| Cl.Cl.N=C(N)c1ccc(OCCCCCOc2ccc(C(=N)N)c(F)c2)cc1F |  | 6900 nM | 13 nM | 531 | 15 nM | 460 | 1880 nM | 4 |  |  |  | >33 days |
| COc1cc(C2=NCCN2)ccc1OCCCOc1ccc(C2=NCCN2)cc1OC.Cl.Cl | >60 days | 105000 nM | 90 nM | 1170 | 55 nM | 1910 | 34600 nM | 3 |  |  |  | >32.8 days |
| Cl.Cl.Cl.Cl.N=C(N)c1ccc(OCCCCCOc2ccc(C(=N)N)cc2Cl)c(Cl)c1 | >29.5 days | 11200 nM | 44 nM | 255 | 26 nM | 431 | 1450 nM | 8 | inactive |  |  |  |
| CC(C)NC(=N)c1ccc(NCCCCCNc2ccc(C(=N)NC(C)C)cc2)cc1.Cl |  | 125000 nM | 50 nM | 2500 | 2 nM | 62500 | 5750 nM | 22 |  | 18 days | inactive |  |
| Cl.Cl.N=C(N)c1ccc(OCCCOc2ccc(C(=N)N)cc2N)c(N)c1 | >40 days | 68700 nM | 156 nM | 440 | 27 nM | 2540 |  |  |  |  |  |  |
| Cl.Cl.c1cc(C2=NCCN2)ccc1NCCCCCNc1ccc(C2=NCCN2)cc1 |  | 34500 nM | 1 nM | 34500 | 1 nM | 34500 | 254 nM | 136 |  | >60 days | Active |  |
| Cl.Cl.N=C(N)c1cccc(OCCCOc2cccc(C(=N)N)c2)c1 | >32.8 days | 16200 nM | 52 nM | 312 | 17 nM | 953 | 6070 nM | 3 |  |  |  | >40 days |
| Cl.N=C(N)c1ccc(NCCCCCNc2ccc(C(=N)N)cc2)cc1 |  | 950 nM | < 1 nM | > 950 | 6 nM | 158 | 502 nM | 2 |  | >29.3 days |  |  |
| CNC(=N)c1ccc(OCCCCCOc2ccc(C(=N)NC)cc2)cc1.Cl.Cl | >60 days | 152000 nM | 24 nM | 6330 | 4 nM | 38000 | 4690 nM | 32 | Active | >41 days |  |  |
| CC(C)NC(=N)c1ccc(OCCCCCOc2ccc(C(=N)NC(C)C)cc2)cc1.Cl.Cl |  | 150000 nM | 27 nM | 5560 | 3 nM | 50000 | 17800 nM | 8 |  | >41.3 days |  |  |
| Cl.c1cc(C2=NCCN2)ccc1OCCCCCOc1ccc(C2=NCCN2)cc1 | >39 days | > 178000 nM | 53 nM | > 3360 | 3 nM | > 59300 | 2770 nM | > 64 | inactive |  |  |  |
| Cl.Cl.N=C(N)c1cccc(OCCCCCCOc2cccc(C(=N)N)c2)c1 | >36 days | 17100 nM | 75 nM | 228 | 13 nM | 1320 | 2380 nM | 7 |  |  |  |  |
| COc1cc(C(=N)N)ccc1OCCCOc1ccc(C(=N)N)cc1OC.Cl.Cl | >60 days | 114000 nM | 23 nM | 4960 | 62 nM | 1840 | 6890 nM | 17 | Active | >52.8 days |  |  |
| Cl.Cl.N=C(N)c1ccc(OCCCCCCOc2ccc(C(=N)N)cc2)cc1 | >51.8 days | 10500 nM | 36 nM | 292 | 15 nM | 700 | 1970 nM | 5 |  | >44.3 days |  |  |
| CC(C)NC(=N)c1ccc(OCCCOc2ccc(C(=N)NC(C)C)cc2)cc1.Cl.Cl |  | > 192000 nM | 93 nM | > 2060 | 25 nM | > 7680 | 7110 nM | > 27 |  |  |  | >38.5 days |
| Cl.Cl.N=C(N)c1ccc(OCCCCCOc2ccc(C(=N)N)cc2C(N)=O)c(C(N)=O)c1 | 26.5 days | > 168000 nM | 45 nM | > 3730 | 38 nM | > 4420 | > 50000 nM |  | inactive |  |  |  |
| Cl.Cl.N=C(N)c1ccc(OCCCOc2ccc(C3=NCCN3)cc2)cc1 |  | 71600 nM | 18 nM | 3980 | 18 nM | 3980 | 2980 nM | 24 |  |  |  | >26.8 days |
